Common to all, as to format: functional, cell-based
The test system of assay [1] is BGC-823. The experiment in a line: Cytotoxicity against human BGC823 cells by MTT assay. In outline: (§1)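 Tumour cells cultured in RPMI-1640 with 10% (v/v) fetal calf serum plus penicillin and streptomycin, at 37 °C, humidified 5% CO2. Compounds from DMSO stocks; final DMSO in medium 2% (v/v) or lower. Assay in 96-well microtitre cultures with MTT staining. IC50 taken as concentration causing 50% growth inhibition relative to untreated cells.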

The subject of assay [2] is HepG2. The experiment in a line: Cytotoxicity against human HepG2 cells by MTT assay. In outline: as §1
(Tetrazolium dyes change colour on reduction, which living cells bring about.)

The test system of assay [3] is HeLa. The assay can be described thus: Cytotoxicity against human HeLa cells by MTT assay. In outline:
as §1

The subject of assay [4] is MCF7. The assay can be described thus: Cytotoxicity against human MCF7 cells by MTT assay. In outline:
as §1

Assay [5] has as its system Bel-7402. The assay can be described thus: Cytotoxicity against human Bel7402 cells by MTT assay. In outline: as §1

Take `CCOC(=O)c1cc2c3ccccc3n(Cc3ccc(F)cc3)c2cn1`: the IC50 in assay [1], in assay [2] (read-out: IC50), in assay [3], in assay [4] and in assay [5] was above 200 µM each time.

With `O=C(NCCO)c1cc2c3ccccc3n(Cc3ccc(F)cc3)c2cn1`, the IC50 in assay [1], in assay [2] (read-out: IC50), in assay [3], in assay [4] and in assay [5] was above 200 µM throughout.

Consider `COc1ccc2c(c1)[nH]c1c(C)[n+](Cc3ccccc3)ccc12`, for which the IC50 in assay [1] is 67.4 µM; in assay [2] (read-out: IC50) it was 54.6 µM; in assay [2] (read-out: pIC50 (converted)) it was 55 µM; in assay [3], 77.6 µM; in assay [4], 76.2 µM; in assay [5], 64.2 µM.

Regarding `CCCCn1c2ccccc2c2cc(CO)nc(C)c21`, the IC50 in assay [1] was 127 µM; in assay [2] (read-out: IC50), 128 µM; in assay [2] (read-out: pIC50 (converted)), 129 µM; in assay [3] it was 100 µM; in assay [4], 107 µM; in assay [5], 122 µM.

As to `CCCCn1c2ccccc2c2cc(C=O)nc(C)c21`, the IC50 in assay [1] was above 200 µM; in assay [2] (read-out: IC50) it was 143 µM; in assay [2] (read-out: pIC50 (converted)) it was 145 µM; in assay [3], 169 µM; in assay [4] it was 154 µM; in assay [5] it was 123 µM.

On to `CCCCn1c2ccccc2c2cc(C(=O)NCCO)nc(-c3cc(OC)c(OC)c(OC)c3)c21`, for which the IC50 in assay [3] is above 200 µM; in assay [4] it was 105 µM; in assay [5], above 200 µM.

Regarding `CCCC[n+]1ccc2c(c1)[nH]c1ccccc12`, the IC50 was 326 µM in assay [1]; 94 µM in assay [2] (read-out: IC50); 93.3 µM in assay [2] (read-out: pIC50 (converted)); 130 µM in assay [3]; 338 µM in assay [4]; 302 µM in assay [5].

Regarding `c1ccc(C[n+]2ccc3c(c2)[nH]c2ccccc23)cc1`, the IC50 in assay [1] is 91.8 µM; in assay [2] (read-out: IC50) it was 77.3 µM; in assay [2] (read-out: pIC50 (converted)) it was 77.6 µM; in assay [3] it was 85.4 µM; in assay [4] it was 91.3 µM; in assay [5], 65.1 µM.

In the case of `CCOc1ccc2c3ccnc(C)c3n(CC)c2c1`, the IC50 in assay [1] was 57.1 µM; in assay [2] (read-out: IC50) it was 68.9 µM; in assay [2] (read-out: pIC50 (converted)), 69.2 µM; in assay [3], 30.7 µM; in assay [4], 14.4 µM; in assay [5], 27.4 µM.

On to `CCn1c2cc(OCc3c(F)c(F)c(F)c(F)c3F)ccc2c2ccnc(C)c21`, for which the IC50 is 238 µM in assay [1]; 236 µM in assay [2] (read-out: IC50); 234 µM in assay [2] (read-out: pIC50 (converted)); 258 µM in assay [3]; 103 µM in assay [4]; 241 µM in assay [5].

Regarding `CCCCn1c2cc(OCC)ccc2c2ccnc(C)c21`, the IC50 was 37.2 µM in assay [1]; 43.3 µM in assay [2] (read-out: IC50); 43.7 µM in assay [2] (read-out: pIC50 (converted)); 32.1 µM in assay [3]; 12 µM in assay [4]; 36.1 µM in assay [5].

For the molecule `CCCCn1c2cc(OC(C)C)ccc2c2ccnc(C)c21`, the IC50 in assay [1] was 19.1 µM; in assay [2] (read-out: IC50), 30.2 µM; in assay [2] (read-out: pIC50 (converted)), 30.2 µM; in assay [3], 21.2 µM; in assay [4] it was 19.5 µM; in assay [5], 26.8 µM.

On to `CCCCCCCCCCOc1ccc2c3ccnc(C)c3n(CCCC)c2c1`, for which the IC50 in assay [1] is 28.4 µM; in assay [2] (read-out: IC50), 127 µM; in assay [2] (read-out: pIC50 (converted)), 126 µM; in assay [3] it was 106 µM; in assay [4], 62.7 µM; in assay [5], 18.8 µM.

Take `Cc1c2[nH]c3ccccc3c2cc[n+]1CCCc1ccccc1`: the IC50 in assay [1] is 3.5 µM; in assay [2] (read-out: IC50) it was 33 µM; in assay [2] (read-out: pIC50 (converted)) it was 33.1 µM; in assay [3], 49.8 µM; in assay [4], 23.8 µM; in assay [5] it was 20.5 µM.

`c1ccc(CCC[n+]2ccc3c(c2)[nH]c2ccccc23)cc1`: the IC50 is 7.1 µM in assay [1]; 44.6 µM in assay [2] (read-out: IC50); 44.7 µM in assay [2] (read-out: pIC50 (converted)); 44.3 µM in assay [3]; 5.7 µM in assay [4]; 24.6 µM in assay [5].

Regarding `CCn1c2cc(O)ccc2c2ccnc(C)c21`, the IC50 in assay [1] is 160 µM; in assay [2] (read-out: IC50), 134 µM; in assay [2] (read-out: pIC50 (converted)), 135 µM; in assay [3] it was 70.3 µM; in assay [4], 106 µM; in assay [5], 165 µM.

Consider `Cc1c2[nH]c3ccccc3c2cc[n+]1Cc1ccccc1`, for which the IC50 in assay [1] was 77.4 µM; in assay [2] (read-out: IC50), 69.5 µM; in assay [2] (read-out: pIC50 (converted)), 69.2 µM; in assay [3], 69.2 µM; in assay [4], 89.2 µM; in assay [5] it was 74 µM.

In the case of `O=C(NCCO)c1cc2c3ccccc3n(CCCc3ccccc3)c2cn1`, the IC50 in assay [1], in assay [2] (read-out: IC50), in assay [3], in assay [4] and in assay [5] was above 200 µM in each case.

For `OCc1cc2c3ccccc3n(Cc3ccc(F)cc3)c2cn1`, the IC50 in assay [1], in assay [2] (read-out: IC50), in assay [3], in assay [4] and in assay [5] was above 200 µM in each case.

`CCCCn1c2ccccc2c2cc(C(=O)NCCN)ncc21`: the IC50 in assay [1] was 53.2 µM; in assay [2] (read-out: IC50), 82.9 µM; in assay [2] (read-out: pIC50 (converted)) it was 83.2 µM; in assay [3], 26.9 µM; in assay [4] it was 18.5 µM; in assay [5] it was 115 µM.

As for `Cc1nccc2c3ccc(O)cc3n(CCCc3ccccc3)c12`, the IC50 in assay [1] is 29.9 µM; in assay [2] (read-out: IC50) it was 28.3 µM; in assay [2] (read-out: pIC50 (converted)) it was 28.2 µM; in assay [3], 45.3 µM; in assay [4], 34.5 µM; in assay [5], 35.1 µM.

As for `CCCCn1c2cc(O)ccc2c2ccnc(C)c21`, the IC50 is 90.2 µM in assay [1]; 81.5 µM in assay [2] (read-out: IC50); 81.3 µM in assay [2] (read-out: pIC50 (converted)); 89.8 µM in assay [3]; 46.9 µM in assay [4]; 69.5 µM in assay [5].

As to `CCOC(=O)c1cc2c([nH]c3ccccc32)c(-c2cc(OC)c(OC)c(OC)c2)n1`, the IC50 is above 200 µM in assay [1]; 167 µM in assay [2] (read-out: IC50); 166 µM in assay [2] (read-out: pIC50 (converted)); above 200 µM in assay [3]; 123 µM in assay [4]; above 200 µM in assay [5].

As to `CCCCn1c2ccccc2c2cc(C(=O)NCCCCCCN)ncc21`, the IC50 in assay [1] is 110 µM; in assay [2] (read-out: IC50), 95.8 µM; in assay [2] (read-out: pIC50 (converted)) it was 95.5 µM; in assay [3] it was 53 µM; in assay [4] it was 42.8 µM; in assay [5] it was 58.5 µM.

In the case of `CCCCn1c2ccccc2c2cc(C(=O)NCCO)nc(C)c21`, the IC50 in assay [1] was 45 µM; in assay [2] (read-out: IC50) it was 140 µM; in assay [2] (read-out: pIC50 (converted)), 141 µM; in assay [3], 80.4 µM; in assay [4] it was 97.3 µM; in assay [5], 90.6 µM.

On to `CCCCn1c2ccccc2c2cc(C(=O)NCCN)nc(C)c21`, for which the IC50 was 17.3 µM in assay [1]; 21.9 µM in assay [2] (read-out: IC50); 21.9 µM in assay [2] (read-out: pIC50 (converted)); 13.3 µM in assay [3]; 7.5 µM in assay [4]; 56 µM in assay [5].

As for `O=C(NCCO)c1cc2c3ccccc3n(Cc3ccccc3)c2cn1`, the IC50 in assay [1], in assay [2] (read-out: IC50), in assay [3], in assay [4] and in assay [5] was above 200 µM each time.

For `NCCCCCCNC(=O)c1cc2c3ccccc3n(Cc3ccccc3)c2cn1`, the IC50 in assay [1] is 34.8 µM; in assay [2] (read-out: IC50) it was 58.7 µM; in assay [2] (read-out: pIC50 (converted)), 58.9 µM; in assay [3], 24.2 µM; in assay [4], 54.1 µM; in assay [5], 56.8 µM.

For `CCCCn1c2ccccc2c2cc(C(=O)OCC)nc(-c3cc(OC)c(OC)c(OC)c3)c21`, the IC50 in assay [2] (read-out: IC50), in assay [3], in assay [4] and in assay [5] was above 200 µM each time.

For `CCCCn1c2ccccc2c2cc(C(=O)O)nc(-c3cc(OC)c(OC)c(OC)c3)c21`, the IC50 was 36.2 µM in assay [1]; 208 µM in assay [2] (read-out: IC50); 209 µM in assay [2] (read-out: pIC50 (converted)); 166 µM in assay [3]; 115 µM in assay [4]; 187 µM in assay [5].

For the molecule `CCCCOc1ccc2c3ccnc(C)c3n(CCCC)c2c1`, the IC50 was 15.8 µM in assay [1]; 15.5 µM in assay [2] (read-out: IC50); 15.5 µM in assay [2] (read-out: pIC50 (converted)); 17.4 µM in assay [3]; 17.3 µM in assay [4]; 69.9 µM in assay [5].

Consider `O=Cc1cc2c3ccccc3n(Cc3ccc(F)cc3)c2cn1`, for which the IC50 in assay [1], in assay [2] (read-out: IC50), in assay [3], in assay [4] and in assay [5] was above 200 µM throughout.

As to `NCCNC(=O)c1cc2c3ccccc3n(Cc3ccccc3)c2cn1`, the IC50 in assay [1] is 11.9 µM; in assay [2] (read-out: IC50), 104 µM; in assay [2] (read-out: pIC50 (converted)), 105 µM; in assay [3] it was 42.8 µM; in assay [4] it was 51.6 µM; in assay [5], 51.7 µM.

Consider `CCOC(=O)c1cc2c([nH]c3ccccc32)c(C)[n+]1Cc1ccccc1`, for which the IC50 in assay [1] was 55.3 µM; in assay [2] (read-out: IC50), 53 µM; in assay [2] (read-out: pIC50 (converted)) it was 52.5 µM; in assay [3], 101 µM; in assay [4], 44.9 µM; in assay [5], 56.2 µM.

As for `Cc1nccc2c3ccc(O)cc3n(CC(C)C)c12`, the IC50 is 140 µM in assay [1]; 116 µM in assay [2] (read-out: IC50); 115 µM in assay [2] (read-out: pIC50 (converted)); 68.3 µM in assay [3]; 96.9 µM in assay [4]; 114 µM in assay [5].

Turning to `Cc1nc(C(=O)NCCN)cc2c3ccccc3n(Cc3ccccc3)c12`, the IC50 was 20.3 µM in assay [1]; 34.8 µM in assay [2] (read-out: IC50); 34.7 µM in assay [2] (read-out: pIC50 (converted)); 11 µM in assay [3]; 4.7 µM in assay [4]; 53.6 µM in assay [5].
